Assay [1] has as its system Mycobacterium tuberculosis. Briefly: Antimycobacterial activity against Mycobacterium tuberculosis isolate NJT210 expressing embB codon 306 ATC-ATG mutant at 37 degC after 10 to 11 days by radiometric Bactec 460TB method. Type of assay: functional.
The subject of assay [2] is Mycobacterium tuberculosis. Briefly: Antimycobacterial activity against Mycobacterium tuberculosis isolate NJT210 expressing embB codon 306 CTG mutant at 37 degC after 10 to 11 days by radiometric Bactec 460TB method. Type of assay: functional.
The subject of assay [3] is Mycobacterium tuberculosis. As to the kind of experiment: Antimycobacterial activity against ethambutol resistant Mycobacterium tuberculosis isolate NJT210EMB-R-C3 assessed as bacterial colony formation at 37 degC after 10 to 11 days by radiometric Bactec 460TB method. The class given is functional.
Assay [4] concerns Mycobacterium tuberculosis. As to the kind of experiment: Antimycobacterial activity against isoniazid, rifampin, ethambutol resistant Mycobacterium tuberculosis isolate 5310 at 37 degC after 3 to 4 weeks by radiometric Bactec 460TB method. Type of assay: functional.
Assay [5] relates to Mycobacterium tuberculosis. Briefly: Antimycobacterial activity against Mycobacterium tuberculosis isolate NJT210 expressing embB codon 306 ATC mutant at 37 degC after 10 to 11 days by radiometric Bactec 460TB method. The class given is functional.
Assay [6] has as its system Mycobacterium tuberculosis. As to the kind of experiment: Antimycobacterial activity against rifampin, ethambutol resistant Mycobacterium tuberculosis isolate 5041 at 37 degC after 3 to 4 weeks by radiometric Bactec 460TB method. The class given is functional.
Assay [7] has as its system Mycobacterium tuberculosis. As to the kind of experiment: Antimycobacterial activity against ethambutol resistant Mycobacterium tuberculosis isolate NJT210EMB-R-C2 assessed as bacterial colony formation at 37 degC after 10 to 11 days by radiometric Bactec 460TB method. Type of assay: functional.
The test system of assay [8] is Mycobacterium tuberculosis. As to the kind of experiment: Antimycobacterial activity against Mycobacterium tuberculosis isolate NJT210 expressing embB codon 306 ATA mutant at 37 degC after 10 to 11 days by radiometric Bactec 460TB method. The class given is functional.
The test system of assay [9] is Mycobacterium tuberculosis. As to the kind of experiment: Antimycobacterial activity against Mycobacterium tuberculosis isolate NJT210 expressing embB codon 306 CTG-ATG mutant at 37 degC after 10 to 11 days by radiometric Bactec 460TB method. The class given is functional.
For assay [10], the system named is Mycobacterium tuberculosis. Briefly: Antimycobacterial activity against rifampin, ethambutol resistant Mycobacterium tuberculosis isolate A2558 at 37 degC after 3 to 4 weeks by radiometric Bactec 460TB method. The class given is functional.
The subject of assay [11] is Mycobacterium tuberculosis. Briefly: Antimycobacterial activity against rifampin, ethambutol resistant Mycobacterium tuberculosis isolate NJT30167 expressing embB codon 306 ATG mutant at 37 degC after 3 to 4 weeks by radiometric Bactec 460TB method. The class given is functional.
The test system of assay [12] is Mycobacterium tuberculosis. Briefly: Antimycobacterial activity against Mycobacterium tuberculosis isolate NJT210 expressing embB codon 306 GTG mutant at 37 degC after 10 to 11 days by radiometric Bactec 460TB method. Type of assay: functional.
The test system of assay [13] is Mycobacterium tuberculosis. Briefly: Antimycobacterial activity against isoniazid, rifampin, ethambutol resistant Mycobacterium tuberculosis isolate NJT5310 expressing embB codon 306 ATG-ATA mutant at 37 degC after 3 to 4 weeks by radiometric Bactec 460TB method. Type of assay: functional.
In assay [14] the test system is Mycobacterium tuberculosis. As to the kind of experiment: Antimycobacterial activity against rifampin, ethambutol resistant Mycobacterium tuberculosis isolate 30167 at 37 degC after 3 to 4 weeks by radiometric Bactec 460TB method. Type of assay: functional.
For assay [15], the system named is Mycobacterium tuberculosis. Briefly: Antimycobacterial activity against isoniazid, rifampin, ethambutol resistant Mycobacterium tuberculosis isolate NJT5310 expressing embB codon 306 ATG-CTG mutant at 37 degC after 3 to 4 weeks by radiometric Bactec 460TB method. The class given is functional.
Assay [16] has as its system Mycobacterium tuberculosis. As to the kind of experiment: Antimycobacterial activity against isoniazid, rifampin, ethambutol resistant Mycobacterium tuberculosis isolate NJT5310 expressing embB codon 306 ATG-GTG mutant at 37 degC after 3 to 4 weeks by radiometric Bactec 460TB method. The class given is functional.
In assay [17] the test system is Mycobacterium tuberculosis. Briefly: Antimycobacterial activity against ethambutol resistant Mycobacterium tuberculosis isolate NJT210EMB-R-C1 assessed as bacterial colony formation at 37 degC after 10 to 11 days by radiometric Bactec 460TB method. The class given is functional.
Assay [18] concerns Mycobacterium tuberculosis. Briefly: Antimycobacterial activity against isoniazid, rifampin, ethambutol resistant Mycobacterium tuberculosis isolate NJT5310 expressing embB codon 306 ATG-ATC mutant at 37 degC after 3 to 4 weeks by radiometric Bactec 460TB method. Type of assay: functional.
The test system of assay [19] is Mycobacterium tuberculosis. Briefly: Antimycobacterial activity against isoniazid, rifampin, ethambutol resistant Mycobacterium tuberculosis isolate NJT5310 expressing embB codon 306 ATG mutant at 37 degC after 3 to 4 weeks by radiometric Bactec 460TB method. The class given is functional.
Assay [20] has as its system Mycobacterium tuberculosis. As to the kind of experiment: Antimycobacterial activity against Mycobacterium tuberculosis isolate NJT210 expressing embB codon 306 CTG mutant assessed as bacterial growth rate at 0.04 ug/ml by radiometric Bactec 460TB method. The class given is functional, organism-based. In a few lines:
(§1)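 Sub-MIC growth curves in Bactec 12B vials with isoniazid (strain 210 vs NJT210CTG also rifampin) at several sub-MIC levels. The daily growth index was followed. No-drug controls were inoculated at 1:100 dilution. Values are means and standard deviations of three independent experiments.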

Assay [21] deals with Mycobacterium tuberculosis. Briefly: Antimycobacterial activity against ethambutol-susceptible and rifampin-resistant Mycobacterium tuberculosis isolate NJT30167 expressing embB codon 306 ATG assessed as bacterial growth rate at sub MIC compound concentration by radiometric Bactec 460TB method. The class given is functional, organism-based. In a few lines: as §1
Assay [22] has as its system Mycobacterium tuberculosis. As to the kind of experiment: Antimycobacterial activity against Mycobacterium tuberculosis isolate NJT210 expressing embB codon 306 CTG mutant assessed as bacterial growth rate at 0.03 ug/ml by radiometric Bactec 460TB method. Type of assay: functional, organism-based. Summed up: as §1

Experimental findings from ChEMBL document CHEMBL1275420, “Transfer of embB codon 306 mutations into clinical Mycobacterium tuberculosis strains alters susceptibility to ethambutol, isoniazid, and rifampin” (2008) are described below.

Each structure is given as a SMILES string. In brackets after ≈: the same amount, converted by molar mass. Activity calls are given as the source filed them. The calls are words filed in the database; no cut-off is given here.

`CC[C@@H](CO)NCCN[C@@H](CC)CO` [ETHAMBUTOL]: the minimal inhibitory concentration (MIC) (in general, the least concentration at which growth counts as inhibited) was 2 µg/mL (≈ 9.79 µM) in assay [1]; 8.5 µg/mL (≈ 41.6 µM) in [2]; 8 µg/mL (≈ 39.2 µM) in assay [3]; 28 µg/mL (≈ 137 µM) in [4]; 7 µg/mL (≈ 34.3 µM) in assay [5]; 8 µg/mL (≈ 39.2 µM) in assay [6]. For the same molecule, the MIC in assay [7] is 14 µg/mL (≈ 68.5 µM); in assay [8], 7 µg/mL (≈ 34.3 µM); in [9] it was 2 µg/mL (≈ 9.79 µM); in assay [10], 5 µg/mL (≈ 24.5 µM); in assay [11] it was 3 µg/mL (≈ 14.7 µM); in [12], 14 µg/mL (≈ 68.5 µM). Also, the minimum inhibitory concentration (MIC) in [13] was 16 µg/mL (≈ 78.3 µM); in [14], 20 µg/mL (≈ 97.9 µM); in assay [15], 20 µg/mL (≈ 97.9 µM); in assay [16] it was 28 µg/mL (≈ 137 µM); in [17], 14 µg/mL (≈ 68.5 µM); in assay [18], 16 µg/mL (≈ 78.3 µM). The same molecule came in with an MIC in assay [19] of 3 µg/mL (≈ 14.7 µM).
For the molecule `NNC(=O)c1ccncc1` [ISONIAZID], the minimum inhibitory concentration (MIC) in assay [1] was determined as 0.05 µg/mL (≈ 0.365 µM); in [2], 0.05 µg/mL (≈ 0.365 µM); in assay [3] it was 0.05 µg/mL (≈ 0.365 µM); in assay [4] it was 2.5 µg/mL (≈ 18.2 µM); in assay [5], 0.05 µg/mL (≈ 0.365 µM); in assay [7], 0.05 µg/mL (≈ 0.365 µM). In addition, the MIC in assay [8] was found to be 0.05 µg/mL (≈ 0.365 µM); in assay [9] it was 0.05 µg/mL (≈ 0.365 µM); in assay [11], 0.07 µg/mL (≈ 0.51 µM); in [12], 0.05 µg/mL (≈ 0.365 µM); in assay [13], 2.5 µg/mL (≈ 18.2 µM); in [14] it was 0.07 µg/mL (≈ 0.51 µM). Also, the MIC stood at 2.5 µg/mL (≈ 18.2 µM) in assay [15]; 2.5 µg/mL (≈ 18.2 µM) in assay [16]; 0.05 µg/mL (≈ 0.365 µM) in assay [17]; 2.5 µg/mL (≈ 18.2 µM) in [18]; 2.5 µg/mL (≈ 18.2 µM) in assay [19]. For the same molecule, the result in assay [20] and in assay [22] was inactive. The result in assay [21] was Active.
For `CO[C@H]1/C=C/O[C@@]2(C)Oc3c(C)c(O)c4c(O)c(c(/C=N/N5CCN(C)CC5)c(O)c4c3C2=O)NC(=O)/C(C)=C\C=C\[C@H](C)[C@H](O)[C@@H](C)[C@@H](O)[C@@H](C)[C@H](OC(C)=O)[C@@H]1C` [RIFAMPIN], the minimal inhibitory concentration (MIC) in assay [1] was 0.05 µg/mL (≈ 0.0608 µM); in [2], 0.05 µg/mL (≈ 0.0608 µM); in assay [3], 0.05 µg/mL (≈ 0.0608 µM); in assay [4], greater than 240 µg/mL; in [5], 0.05 µg/mL (≈ 0.0608 µM); in assay [7], 0.05 µg/mL (≈ 0.0608 µM). Further, the minimum inhibitory concentration (MIC) is 0.05 µg/mL (≈ 0.0608 µM) in assay [8]; 0.05 µg/mL (≈ 0.0608 µM) in [9]; greater than 240 µg/mL in assay [11]; 0.05 µg/mL (≈ 0.0608 µM) in assay [12]; greater than 240 µg/mL in assay [13]; greater than 240 µg/mL in assay [14]. The minimum inhibitory concentration (MIC) is greater than 240 µg/mL in [15]; greater than 240 µg/mL in assay [16]; 0.05 µg/mL (≈ 0.0608 µM) in assay [17]; greater than 240 µg/mL in [18]; greater than 240 µg/mL in [19]. In addition, the result in [20] was inactive.
